CHOP inhibitor: inhibitors of CHOP promoter induction, primary screen, cell-based, unfolded protein response, luciferase reporter; CHO-K1 CHOP-promoter luciferase, tunicamycin-induced, 15-18 h; inhibition, % at 10 µM; 220,000 compounds, 3.8% hits; AID 2732, 2010;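 active = compounds that reduced the stress-induced luciferase reporter signal by more than about 70% of percent inhibition, limit read from the data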;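 note: 0% = tunicamycin plus vehicle and 100% = wells without tunicamycin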
Autophagy mod: autophagy modulators in MEF cells, primary screen, imaging, high-content, MEF GFP-LC3; 190,000 compounds, 0.98% hits; AID 463193, 2010; calls only at 10 µM (by protocol); MEF GFP-LC3 puncta imaging; test concentration mostly 10 µM;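 active = percentage of spot-positive cells more than 3 SD above its plate mean, without a fluorescence outlier flag or 80% toxicity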;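 note: spot-positive cell cutoff set from DMSO-treated cells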
bCat nuc transl: modulators of beta-catenin nuclear translocation, primary screen, imaging, HeLa cells, immunofluorescence, high-content | nuclear translocation activity, % at 5 µM | 190,000 compounds, 0.3% hits;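 active = nuclear translocation activity above 50% at 5 µM, with a well cell count of 50 or more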;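 note: per-cell ratio of nuclear to cytoplasmic median beta-catenin stain intensity; plate controls were DMSO negative control for no effect and GSK-3 inhibitor IX positive control for full effect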
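Signal – beta-catenin immunofluorescence imaging with DAPI · Test system – human HeLa cell line · Dosing – 5 µM primary single dose, 0.1% DMSO, 0.02–20 µM confirmation series · Measure – % activation, nuclear-to-cytoplasmic median beta-catenin signal ratio per cell · Incubation – 24 h compound exposure at 37°C, 5% CO2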
Dynein transport: inhibitors of GR-EGFP nuclear translocation, primary screen, dynein cargo transport inhibitor project, imaging, high-content, 3617.4 mouse cells; test concentration mostly 20 µM; stimulated with dexamethasone, 1 µM; active compounds read low; AID 1381, 2008; z-score, hits read low; 220,000 compounds, 0.47% hits;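 active = plate z-score of nuclear minus cytoplasmic receptor signal below a set negative limit, without overly bright fluorescence or cell loss, cut at about -3.5 in these data, passing the limit was not always enough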;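 note: z-score of nuclear minus cytoplasmic ring GR-EGFP intensity difference per well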
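Buffer or medium: tet-free, stripped-serum medium; reagent: dexamethasone at 1.0 µM final, 30 min; incubation: 48 h induction, 1 h compound, 30 min dex at 37 °C; measured by: formaldehyde fixation, Hoechst nuclear stain, 10x automated fluorescence imaging; read-out: nuclear-to-cytoplasmic GR-EGFP distribution per well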
Lmaj promast: Leishmania major promastigote growth inhibition, primary screen; Leishmania major promastigotes, resazurin fluorescence viability; 200,000 compounds, 9% hits; AID 1063, 2008; inhibition, % at 10 µM; in the data active = inhibition above about 50%;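 note: promastigotes grown with compound for 44 hours at 28 °C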
MT stabilize HCS: microtubule stabilizers in HeLa cells, primary screen, imaging, high-content imaging. % tubulin-high responders, % at 10 µM. HeLa tubulin immunostaining HCS, 24 h; share of cells brighter than vehicle mean+2SD. 200,000 compounds, 0.83% hits. AID 2205, 2009;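 active = plate Z-score above 3 for both tubulin-high and condensed-nucleus cell shares, with cell loss under 80%, at 10 µM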;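 note: anti alpha tubulin signal scored within the nucleus-defined area of each cell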
Numbers without * were called inactive; i = inactive; nt = no result given; + = active, no number. A selection: hits, their analogues and other compounds. The true share with any hit is near 12%.

SMILES	CHOP inhibitor	Autophagy mod	bCat nuc transl	Dynein transport	Lmaj promast	MT stabilize HCS
COc1ccc(C)cc1NC(=O)CNC(C)C(=O)Nc1cc(Cl)ccc1Cl (centres undefined)	14	i	-5	0.35	39	4
N#CCC(=O)Nc1ccc(C(=O)OCC(=O)Nc2cccc(C(F)(F)F)c2)cc1	26	i	1	0.56	0	9
Cc1cc(C)nc(NC(=O)c2cccc([N+](=O)[O-])c2C)n1	8	i	2	-1.1	-3	2
CCCCCNCc1ccc(Cl)cc1	-10	i	-1	0.49	51*	2
O=[N+]([O-])c1ccc(/C=N/N2CCN(c3ccncc3S(=O)(=O)N3CCCCC3)CC2)cc1	-4	i	-2	-0.35	99*	2
CC1(C)CC2CC(C)(CN2S(=O)(=O)c2ccc(C(=O)Nc3cccc(S(=O)(=O)N4CCOCC4)c3)cc2)C1 (centres undefined)	44	i	nt	1.1	99*	3
COc1ccc(-n2c(SCc3ccc(C#N)cc3)nnc2-c2ccccn2)cc1	-14	i	0	0.47	-5	2
COc1ccc2c(C=O)cn(C)c2c1	7	+	0	0.089	-2	1
Cc1onc(-c2ccccc2Cl)c1C(=O)c1ccccc1	1	nt	1	0.39	nt	nt
c1ccc(Oc2cccc(OCCCCN3CCCC3)c2)cc1	-3	i	0	0.92	99*	4
CCn1c(-c2ccc(F)cc2)cnc1SCC(=O)N1CCCCC1C (centres undefined)	37	i	-1	-0.075	4	3
CCOC(=O)C1=C(C)C(c2ccccc2O)NC(=O)N1 (centres undefined)	18	i	-1	0.97	3	2
O=C(CSc1c2c(nc3cc(Cl)ccc13)CCCC2)NCCN1CCOCC1	-29	i	10	-1.1	59*	2
Cn1c(Oc2ccccc2NCc2cccc(Br)c2)cc(=O)n(C)c1=O	57	i	0	0.0094	1	3
Cn1cccc1C(=O)OCc1cc(Cl)cc2c1OCOC2	73*	i	-2	-1	3	5
Cc1cc(N2CCN(S(=O)(=O)c3ccc4c(c3)OCCO4)CC2)n2ncnc2n1	-1	i	-1	-0.19	9	6
N#Cc1ccc(OCC(=O)Nc2ccccc2NS(=O)(=O)c2cccs2)cc1	43	i	-1	-0.73	63*	2
Cc1ccc(S(=O)(=O)N(CCC(=O)Nc2ccc(OC(F)(F)F)cc2)c2ccccc2)cc1	83*	i	4	0.57	95*	2
CCNC(=O)COc1cccc(C(=O)NCc2ccccc2)c1	1	i	-1	0.14	51*	2
Cc1ccc(NC(=O)c2ccccc2-c2ccc(C(F)(F)F)cc2)cc1S(=O)(=O)N1CCOCC1	61	i	nt	-0.21	93*	2
CNC(=S)N1N=C(c2ccc(OC)cc2)CC1c1ccc(N(C)C)cc1 (centres undefined)	-27	i	0	0.11	5	1
COc1ccccc1CN(Cc1nc2ccccc2c(=O)[nH]1)S(=O)(=O)c1ccc2ccccc2c1	-11	i	2	3	90*	5
CCOC(=O)C1(CCOc2ccccc2)CCN(Cc2ccc(-n3cccn3)cc2)CC1	50	i	-1	0.087	90*	2
CCOC(=O)c1ccccc1NC(=S)N1CCN(C2CCCCC2)CC1	-3	i	0	0.21	48	2
CC(C)Oc1ccc(C(=O)Nc2ccc(N3CCCCC3)cc2)cc1	71*	i	-2	-0.53	51*	4
O=C(N/N=C/c1c[nH]c2ccccc12)c1cc(-c2ccc3ccccc3c2)n[nH]1	10	i	80*	0.81	30	26*
CCCCN1C2CCCC1CC(NC(=O)N(C(C)C)C(C)C)C2 (centres undefined)	nt	i	nt	-0.62	-8	3
COc1ccccc1-n1c(-c2ccccc2)c[n+]2c1CCc1ccccc1-2	6	i	2	0.93	101*	4
C=C(C)C(=O)Nc1cccnc1Oc1ccc(F)cc1F	10	nt	0	-0.57	nt	nt

Screening data deposited in PubChem by several laboratories.
